Test results: ChEMBL document CHEMBL4049421, “Design, Synthesis, and Pharmacological Characterization of N-(4-(2 (6,7-Dimethoxy-3,4-dihydroisoquinolin-2(1H)yl)ethyl)phenyl)quinazolin-4-amine Derivatives: Novel Inhibitors Reversing P-Glycoprotein-Mediated Multidrug Resistance” (J Med Chem, 2017)
Active and inactive are the calls of the source. The calls are words filed in the database; no cut-off is given here.

Key:
Rattus norvegicus [1] = test: Effect on MRT of doxorubicin in Sprague-Dawley rat at 5 mg/kg, iv co-administered with doxorubicin measured after 8 hrs by LC-MS/MS analysis; format: ADME, organism-based; conditions: in vivo
Summary of the method: (§1)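 Male SD rats received DOX 10 mg/kg i.v. alone or with modulator 5 mg/kg i.v. Orbital blood was taken at 5 min to 8 h. Plasma DOX was measured by LC-MS/MS with DNR (0.5 μg/mL) as internal standard. Mean ± SD, n = 3.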

Rattus norvegicus [2] = test: AUC(0 to 24 hrs) in Sprague-Dawley rat plasma at 10 mg/kg, po measured after 24 hrs by LC-MS/MS analysis; format: ADME, organism-based; set-up: dose 10 mg/kg, time < 24 hr, route oral; conditions: in vivo
Summary of the method: (§2)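 Male Sprague-Dawley rats, n = 3 per group, given drug in Tween-80/ethanol/saline (5:10:85, v/v) at 10 mg/kg p.o. or 5 mg/kg i.v. Retro-orbital blood was taken at 5 min to 24 h, and plasma separated at 900g. Samples were spiked with internal standard, methanol-precipitated and quantified by LC-MS/MS. F = (AUCpo/AUCiv)×(dose iv/dose po)×100%.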

[3] = Inhibition of CYP3A4 in rat liver microsomes assessed as decrease in 6beta-OH testosterone levels at 40 uM using testosterone as substrate by HPLC analysis; format: ADME
Summary of the method: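 Rat liver microsomes, prepared by differential centrifugation, were incubated with testosterone in the absence or presence of compound at 2.5, 5.0, 10.0, 20.0 and 40.0 μM. The 6β-OH testosterone product was quantified by C18 reverse-phase gradient HPLC at 254 nm. Ketoconazole served as positive control. n = 3.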

K562/A02 [4] = test: Effect on ABCB1 expression in human K562/A02 cells at 0.1 uM to 2.0 uM after 72 hrs by Western blot analysis; format: functional, cell-based
Summary of the method: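 K562/A02 cells were treated 72 h with compound at 0.1, 0.5 or 2.0 μM and lysed in RIPA/PMSF. Lysate (100 μg) was run on gradient SDS-PAGE and probed with anti-ABCB1, with β-tubulin loading control and ECL detection. Expression is given as the ABCB1/β-tubulin band-intensity ratio.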

[5] = Selectivity index, ratio of IC50 for HUVEC to EC50 for inhibition of P-gp in human K562/A02 cells assessed as potentiation of doxorubicin-induced cytotoxicity
Summary of the method: (§3)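 Reversal EC50 is the modulator concentration that halves the DOX IC50 in K562/A02 cells, from % DOX IC50 plotted against log modulator concentration. The index divides the MTT IC50 in K562, K562/A02 or HUVEC cells by this EC50.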

Rattus norvegicus [6] = test: AUC(0 to infinity) in Sprague-Dawley rat plasma at 5 mg/kg, iv measured after 24 hrs by LC-MS/MS analysis; format: ADME, organism-based; set-up: dose 5 mg/kg, time infinity, route intravenous; conditions: in vivo; summary of the method: as §2
[7] = Selective index, ratio of IC50 for human K562/A02 cells to EC50 for inhibition of P-gp in human K562/A02 cells assessed as potentiation of doxorubicin-induced cytotoxicity; summary of the method: as §3
Homo sapiens [8] = species on record: Homo sapiens; test: Inhibition of P-gp in human K562/A02 cells assessed as potentiation of vinblastine-induced cytotoxicity at 1.0 uM after 48 hrs by MTT assay; format: cell-based
Summary of the method: (§4)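 K562/A02 cells were exposed for 48 h to DNR, PTX, VLB or CTX at 0, 0.313–20 μM, with or without modulator at 1.0 μM. Viability was measured by MTT at 490 nm, mean ± SD of three independent tests.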

K562/A02 [9] = test: Potentiation of cyclophosphamide-induced cytotoxicity against human K562/A02 cells at 1.0 uM after 48 hrs by MTT assay; format: functional, cell-based; summary of the method: as §4
K562 = test: Cytotoxicity against human K562 cells assessed as suppression of cell viability after 48 hrs by MTT assay; format: cell-based; conditions: K562, 48 h
Summary of the method: (§5)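 MTT assay on HUVEC, K562 or K562/A02 cells seeded at 1×10^4 cells per well, using serial compound concentrations. Formazan was dissolved in DMSO and read at 490 nm. IC50 was obtained from log dose–response curves, mean ± SD of three independent tests.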

K562/A02 [10] = test: Cytotoxicity against human K562/A02 cells assessed as suppression of cell viability after 48 hrs by MTT assay; format: cell-based; conditions: K562/A02, 48 h; summary of the method: as §5
Homo sapiens [11] = species on record: Homo sapiens; test: Inhibition of P-gp in human K562/A02 cells assessed as potentiation of daunorubicin-induced cytotoxicity at 1.0 uM after 48 hrs by MTT assay; format: cell-based; summary of the method: as §4
Homo sapiens [12] = species on record: Homo sapiens; test: Inhibition of P-gp mediated efflux in human K562/A02 cells assessed as intracellular Rh123 accumulation at 1.0 uM measure up to 90 mins by flow cytometric analysis; format: cell-based
Summary of the method: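 K562/A02 cells were loaded with 5 μM Rh123 for 90 min at 37 °C and washed three times. They were then incubated with or without modulator at 37 °C for 5, 10, 25, 30, 60 and 90 min. Retained Rh123 MFI per 10000 cells was measured by flow cytometry. 0.1% DMSO negative control, n = 3.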

Homo sapiens [13] = species on record: Homo sapiens; test: Inhibition of P-gp in human K562/A02 cells assessed as potentiation of paclitaxel-induced cytotoxicity at 1.0 uM after 48 hrs by MTT assay; format: cell-based; summary of the method: as §4
Rattus norvegicus [14] = test: Effect on plasma clearance of doxorubicin in Sprague-Dawley rat at 5 mg/kg, iv co-administered with doxorubicin measured after 8 hrs by LC-MS/MS analysis; format: ADME, organism-based; conditions: in vivo; summary of the method: as §1
[15] = Plasma clearance in Sprague-Dawley rat at 5 mg/kg, iv measured after 24 hrs by LC-MS/MS analysis; format: ADME, organism-based; summary of the method: as §2
[16] = Bioavailability in Sprague-Dawley rat plasma at 5 mg/kg, iv measured after 24 hrs by LC-MS/MS analysis; format: ADME, organism-based
Summary of the method: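 Bioavailability was calculated as (AUCpo/AUCiv)×(dose iv/dose po)×100% from male SD rats (n = 3) dosed 5 mg/kg i.v. or 10 mg/kg p.o. in Tween-80/ethanol/saline (5:10:85). Plasma sampled 5 min–24 h was analysed by LC-MS/MS.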

Homo sapiens [17] = species on record: Homo sapiens; test: Inhibition of P-gp in human K562/A02 cells assessed as potentiation of doxorubicin-induced cytotoxicity at 1.0 uM preincubated for 24 hrs followed by doxorubicin addition measured after 48 hrs by MTT assay; format: cell-based
Summary of the method: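 K562/A02 cells (1×10^4 cells per well) were preincubated 24 h with modulator (1.0 μM or 5.0 μM) or PBS. Cells were washed 0 or 3 times with medium and held for 0, 6, 12 or 24 h. A DOX concentration series was then added for 48 h, and viability was read by MTT. Triplicate determinations.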

Rattus norvegicus [18] = test: AUC(0 to infinity) in Sprague-Dawley rat plasma at 10 mg/kg, po measured after 24 hrs by LC-MS/MS analysis; format: ADME, organism-based; set-up: dose 10 mg/kg, route oral, time infinity; conditions: in vivo; summary of the method: as §2
[19] = Elimination half life in Sprague-Dawley rat plasma at 5 mg/kg, iv by LC-MS/MS analysis; format: ADME, organism-based; conditions: read-out: beta t1/2 (converted); summary of the method: as §2
HUVEC = test: Cytotoxicity against HUVEC assessed as reduction in cell viability after 48 hrs by MTT assay; format: cell-based; conditions: Homo sapiens; summary of the method: as §5
[20] = Cmax in Sprague-Dawley rat at 10 mg/kg, po measured after 24 hrs by LC-MS/MS analysis; format: ADME, organism-based; set-up: dose 10 mg/kg, route oral; conditions: in vivo; summary of the method: as §2
[21] = Elimination half life in Sprague-Dawley rat plasma at 10 mg/kg, po by LC-MS/MS analysis; format: ADME, organism-based; conditions: read-out: beta t1/2 (converted); summary of the method: as §2

With COc1cc2c(cc1OC)CN(CCc1ccc(Nc3nc(-c4ccncc4)nc4ccccc34)cc1)CC2 the Activity (Rattus norvegicus [1]) was “Non-Toxic”, the AUC (Rattus norvegicus [2]) was 3130 ng·h/mL and the “inhibition (INH)” value [3] was “Not Active”. For the same molecule, the Activity (K562/A02 [4]) was “inactive”, the Ratio IC50/EC50 [5] was 1270 and the AUC (Rattus norvegicus [6]) was 1750 ng·h/mL. For the same molecule, the “Ratio IC50/EC50” value [7] was 241.6, the inhibition (Homo sapiens [8]) was “Active” and the Activity (K562/A02 [9]) was “inactive”. For the same molecule, the IC50 (K562) was 4 µM, the IC50 (K562/A02 [10]) was 12.8 µM and the inhibition (Homo sapiens [11]) was “Active”. The inhibition (Homo sapiens [12]) was “Active”, the inhibition (Homo sapiens [13]) was “Active” and the Activity (Rattus norvegicus [14]) was “Non-Toxic”. The clearance [15] was 47.8 mL/min/kg, the bioavailability [16] was 95.3% and the inhibition (Homo sapiens [17]) was “Active”. The AUC (Rattus norvegicus [18]) was 3340 ng·h/mL, the half-life [19] was 354 min and the IC50 (HUVEC) was 73.6 µM. The Cmax [20] was 761 ng/mL and the half-life [21] was 372 min.
